Data reported in PMC3625064 (Molecular cell, 2012).
“Also recorded” adds a separate entry of the source. No end group written: not given here.

T1: LSD2 (Homo sapiens, UniProt Q8NB78)
T1 sequence (Q8NB78 1-822): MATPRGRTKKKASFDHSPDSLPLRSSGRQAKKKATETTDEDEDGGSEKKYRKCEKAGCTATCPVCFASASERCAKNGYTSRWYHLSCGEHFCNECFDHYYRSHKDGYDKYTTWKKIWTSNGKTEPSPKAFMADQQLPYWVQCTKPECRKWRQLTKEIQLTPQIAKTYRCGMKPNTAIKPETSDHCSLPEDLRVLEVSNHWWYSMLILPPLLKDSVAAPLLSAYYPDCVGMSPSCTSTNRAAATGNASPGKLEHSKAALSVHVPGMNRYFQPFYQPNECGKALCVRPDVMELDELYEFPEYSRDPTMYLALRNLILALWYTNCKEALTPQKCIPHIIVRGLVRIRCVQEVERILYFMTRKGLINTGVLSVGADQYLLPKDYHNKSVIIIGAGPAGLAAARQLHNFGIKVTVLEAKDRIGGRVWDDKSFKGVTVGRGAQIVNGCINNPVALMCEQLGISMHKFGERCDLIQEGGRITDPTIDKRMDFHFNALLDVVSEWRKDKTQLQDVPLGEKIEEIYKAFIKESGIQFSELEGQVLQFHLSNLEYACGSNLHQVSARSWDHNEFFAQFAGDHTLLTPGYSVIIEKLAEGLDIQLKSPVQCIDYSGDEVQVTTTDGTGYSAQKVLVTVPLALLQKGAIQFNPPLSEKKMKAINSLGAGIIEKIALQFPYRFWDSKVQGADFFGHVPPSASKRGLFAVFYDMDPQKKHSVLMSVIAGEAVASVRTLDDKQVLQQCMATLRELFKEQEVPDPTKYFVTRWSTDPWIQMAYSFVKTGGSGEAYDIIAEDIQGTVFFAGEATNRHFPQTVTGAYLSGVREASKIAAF

T2: recombinant hexa-His-tagged LSD2 (human, UniProt Q8NB78 1-822)
T2 sequence (looked up): T1 sequence (Q8NB78 1-822)

B1: NP.d1: PWWP domain, residues 1–150; GST-tagged (protein)
chain: MAAVSLRLGDLVWGKLGRYPPWPGKIVNPPKDLKKPRGKKCFFVKFFGTEDHAWIKVEQLKPYHAHKEEMIKINKGKRFQQAVDAVEEFLRRAKGKDQTSSHNSSDDKNRRNSSEERSRPNSGDEKRKLSLSEGKVKKNMGEGKKRVSSG
modifications: left off: GST, end not stated, kept
B2: NP.d6: deletion of the linker region (residues 152–252); GST-tagged (protein)
chain: MAAVSLRLGDLVWGKLGRYPPWPGKIVNPPKDLKKPRGKKCFFVKFFGTEDHAWIKVEQLKPYHAHKEEMIKINKGKRFQQAVDAVEEFLRRAKGKDQTSSHNSSDDKNRRNSSEERSRPNSGDEKRKLSLSEGKVKKNMGEGKKRVSSGSAADSTAVNGSITPTDKKIGFLGLGLMGSGIVSNLLKMGHTVTVWNRTAEKCDLFIQEGARLGRTPAEVVSTCDITFACVSDPKAAKDLVLGPSGVLQGIRPGKCYVDMSTVDADTVTELAQVIVSRGGRFLEAPVSGNQQLSNDGMLVILAAGDRGLYEDCSSCFQAMGKTSFFLGEVGNAAKMMLIVNMVQGSFMATIAEGLTLAQVTGQSQQTLLDILNQGQLASIFLDQKCQNILQGNFKPDFYLKYIQKDLRLAIALGDAVNHPTPMAAAANEVYKRAKALDQSDNDMSAVYRAYIH
modifications: left off: GST, end not stated, kept
B3: GST-NP.d2 (NPAC residues 1–252) (domain or fragment, UniProt Q49A26 1-252, looked up)
chain: MAAVSLRLGDLVWGKLGRYPPWPGKIVNPPKDLKKPRGKKCFFVKFFGTEDHAWIKVEQLKPYHAHKEEMIKINKGKRFQQAVDAVEEFLRRAKGKDQTSSHNSSDDKNRRNSSEERSRPNSGDEKRKLSLSEGKVKKNMGEGKKRVSSGSSERGSKSPLKRAQEQSPRKRGRPPKDEKDLTIPESSTVKGMMAGPMAAFKWQPTASEPVKDADPHFHHFLLSQTEKPAVCYQAITKKLKICEEETGSTSIQ
B4: NP.d2: truncation protein containing the linker region, residues 1–252; GST-tagged (protein)
chain: B3 chain
modifications: left off: GST, end not stated, kept
B5: GST-tagged wild-type NPAC (natural protein, UniProt Q49A26 1-553, looked up)
chain: MAAVSLRLGDLVWGKLGRYPPWPGKIVNPPKDLKKPRGKKCFFVKFFGTEDHAWIKVEQLKPYHAHKEEMIKINKGKRFQQAVDAVEEFLRRAKGKDQTSSHNSSDDKNRRNSSEERSRPNSGDEKRKLSLSEGKVKKNMGEGKKRVSSGSSERGSKSPLKRAQEQSPRKRGRPPKDEKDLTIPESSTVKGMMAGPMAAFKWQPTASEPVKDADPHFHHFLLSQTEKPAVCYQAITKKLKICEEETGSTSIQAADSTAVNGSITPTDKKIGFLGLGLMGSGIVSNLLKMGHTVTVWNRTAEKCDLFIQEGARLGRTPAEVVSTCDITFACVSDPKAAKDLVLGPSGVLQGIRPGKCYVDMSTVDADTVTELAQVIVSRGGRFLEAPVSGNQQLSNDGMLVILAAGDRGLYEDCSSCFQAMGKTSFFLGEVGNAAKMMLIVNMVQGSFMATIAEGLTLAQVTGQSQQTLLDILNQGQLASIFLDQKCQNILQGNFKPDFYLKYIQKDLRLAIALGDAVNHPTPMAAAANEVYKRAKALDQSDNDMSAVYRAYIH
B6: GST-NP.d3 (NPAC residues 152–252, linker region) (domain or fragment, UniProt Q49A26 152-252, looked up)
chain: SERGSKSPLKRAQEQSPRKRGRPPKDEKDLTIPESSTVKGMMAGPMAAFKWQPTASEPVKDADPHFHHFLLSQTEKPAVCYQAITKKLKICEEETGSTSIQ
B7: GST-NP.d8 (NPAC residues 188–252) (domain or fragment, UniProt Q49A26 188-252, looked up)
chain: TVKGMMAGPMAAFKWQPTASEPVKDADPHFHHFLLSQTEKPAVCYQAITKKLKICEEETGSTSIQ
B8: NP.d8: residues 188–252 (protein)
chain: B7 chain
modifications: left off: GST, end not stated, kept
B9: NP.d9: deletion of amino acids 214–222 from NP.d3 (protein)
chain: SERGSKSPLKRAQEQSPRKRGRPPKDEKDLTIPESSTVKGMMAGPMAAFKWQPTASEPVKDASQTEKPAVCYQAITKKLKICEEETGSTSIQ
modifications: left off: GST, end not stated, kept
B10: NP.d5: dehydrogenase domain, residues 262–553; GST-tagged (protein)
chain: SITPTDKKIGFLGLGLMGSGIVSNLLKMGHTVTVWNRTAEKCDLFIQEGARLGRTPAEVVSTCDITFACVSDPKAAKDLVLGPSGVLQGIRPGKCYVDMSTVDADTVTELAQVIVSRGGRFLEAPVSGNQQLSNDGMLVILAAGDRGLYEDCSSCFQAMGKTSFFLGEVGNAAKMMLIVNMVQGSFMATIAEGLTLAQVTGQSQQTLLDILNQGQLASIFLDQKCQNILQGNFKPDFYLKYIQKDLRLAIALGDAVNHPTPMAAAANEVYKRAKALDQSDNDMSAVYRAYIH
modifications: left off: GST, end not stated, kept
B11: GST-NP.d4 (NPAC residues 152–553) (domain or fragment, UniProt Q49A26 152-553, looked up)
chain: SERGSKSPLKRAQEQSPRKRGRPPKDEKDLTIPESSTVKGMMAGPMAAFKWQPTASEPVKDADPHFHHFLLSQTEKPAVCYQAITKKLKICEEETGSTSIQAADSTAVNGSITPTDKKIGFLGLGLMGSGIVSNLLKMGHTVTVWNRTAEKCDLFIQEGARLGRTPAEVVSTCDITFACVSDPKAAKDLVLGPSGVLQGIRPGKCYVDMSTVDADTVTELAQVIVSRGGRFLEAPVSGNQQLSNDGMLVILAAGDRGLYEDCSSCFQAMGKTSFFLGEVGNAAKMMLIVNMVQGSFMATIAEGLTLAQVTGQSQQTLLDILNQGQLASIFLDQKCQNILQGNFKPDFYLKYIQKDLRLAIALGDAVNHPTPMAAAANEVYKRAKALDQSDNDMSAVYRAYIH
B12: NP.d4: truncation protein containing the linker region, residues 152–553; GST-tagged (protein)
chain: B11 chain
modifications: left off: GST, end not stated, kept

Columns and labels:
LSD2 [1] = molecular target: T1, LSD2; test: H3K4me2 peptide; assay type: biochemical; conditions: 50 μM H3K4me2 peptide (1–21), 50 mM Tris-HCl pH 8.5, 50 mM KCl, 5 mM MgCl2, 5% glycerol, 37°C, 30 min; MALDI-TOF MS
Method in brief: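 Purified LSD2, full-length or truncated (residues 51–822), incubated with NPAC-derived peptides or proteins and 50 μM H3K4me2 peptide (residues 1–21, >95% pure by HPLC and MS) in 50 mM Tris-HCl pH 8.5, 50 mM KCl, 5 mM MgCl2, 5% glycerol, 37°C, 30 min. Products desalted on C18 tips; MALDI-TOF MS at constant laser intensity across samples.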

LSD2 [2] = molecular target: T1, LSD2; test: GST pull-down of His-LSD2; assay type: binding; conditions: GST pull-down of purified His-LSD2; SDS-PAGE, Coomassie blue staining
Method in brief: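 GST and GST-tagged wild-type or mutant NPAC proteins (linker-region and binding-site mutants) were used to pull down purified His-LSD2. His-LSD2 in input and bound fractions was resolved by SDS-PAGE and stained with Coomassie blue.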

[3] = molecular target: T2, recombinant hexa-His-tagged LSD2; test: pull-down

Molecule | LSD2 binding / interaction (LSD2 [2]) | binding result [3] | other results
DPHAHHFLLSQT [NP.M6] |  |  | cofactor activity for LSD2 with H3K4me2 peptide (residues 1–21) as substrate (LSD2 [1]): but not the F217A mutant, can stimulate LSD2-mediated demethylation of H3K4me2 peptides; also recorded: These results were further confirmed in demethylation assays using H3K4me2 peptide substrate (residues 1–21)
NP.d7: residues 152–186, containing the AT-hook motif (SERGSKSPLKRAQEQSPRKRGRPPKDEKDLTIPES; also: GST fusion, end not given here) | but not NP.d7 (residues 152–186, containing the AT-hook motif, lane 4), was sufficient for LSD2 interaction |  | 
B1 | Neither the PWWP domain (NP.d1) nor the dehydrogenase domain (NP.d5) interacted with LSD2 |  | 
B2 | abolished NPAC-LSD2 interaction |  | 
B3 |  | binds | 
B4 | capable of directly interacting with LSD2; also recorded: did not adversely affect LSD2 binding |  | 
B5 |  | binds | 
B6 |  | binds | 
B7 |  | binds | 
B8 | sufficient for LSD2 interaction |  | 
B9 | completely abolished LSD2 binding |  | 
B10 | Neither the PWWP domain (NP.d1) nor the dehydrogenase domain (NP.d5) interacted with LSD2 |  | 
B11 |  | binds | 
B12 | capable of directly interacting with LSD2; also recorded: did not adversely affect LSD2 binding |  | 
